Assay results reported in ChEMBL document CHEMBL4033615, “Protoxenicins A and B, Cytotoxic Long-Chain Acylated Xenicanes from the Soft Coral Protodendron repens” (2017).

Tests used:
Type in all cases: functional
Conditions in all cases: for CC50: read-out: LC50 (the source's name)
[1] = tested on: MDA-MB-231; test: Cytotoxic activity against human MDA-MB-231 cells
Summary of the method: (§1)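 Human tumour lines (A-549 lung carcinoma, MDA-MB-231 breast adenocarcinoma, HT-29 colorectal carcinoma) exposed to test agent. Growth measured against untreated control cells. Survival estimated with the NCI algorithm, yielding three dose–response parameters: GI50 (50% growth inhibition), TGI (total growth inhibition) and LC50 (50% cell death).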

[2] = tested on: HT-29; test: Cytotoxic activity against human HT-29 cells; summary of the method: as §1
[3] = tested on: A549; test: Cytotoxic activity against human A549 cells; summary of the method: as §1

Compound	GI50 [1] [nM]	TGI [1] [nM]	CC50 [1] [nM]	GI50 [2] [nM]	TGI [2] [nM]	CC50 [2] [nM]	GI50 [3] [nM]	TGI [3] [nM]	CC50 [3] [nM]
C=C1[C@@H]2[C@@H](OC(C)=O)OC=C([C@@H](OC(C)=O)[C@H](C=C(C)C)OC(=O)CCCCCCCCC)[C@H]2CC/C(C)=C/[C@@H](O)[C@H]1O	6300	9700	12900	1700	5200	10400	6100	10100	13300
C=C1[C@@H]2[C@@H](OC(C)=O)OC=C([C@@H](OC(C)=O)[C@@H](OC(=O)CCCCCCCCC)[C@H]3OC3(C)C)[C@H]2CC[C@](C)(O)[C@@H]2O[C@@H]2[C@H]1O	2100	2800	3800	600	1200	2200	1100	1400	1800
COc1cccc2c1C(=O)c1c(O)c3c(c(O)c1C2=O)C[C@@](O)(C(=O)CO)C[C@@H]3O[C@H]1C[C@H](N)[C@H](O)[C@H](C)O1 [DOXORUBICIN]	200	500	2400	300	900	> 17200	200	900	> 17200
